Bioassay records (PubChem)
Shown are actives, neighbours in structure and some others; about 3.7% of the full set was active somewhere.
GAA850 FXN act = FXN promoter activators, primary screen, cell-based, luciferase luminescence, HEK293 lucGAA850; HEK293 lucGAA850 FXN promoter luciferase reporter, 24 h; percent of 10 µM SAHA response; activation, % at 6 µM; hit rate 0.56% among 360,000; AID 540364, 2011;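 active means activation above the average of all compounds screened plus 3 SD, cutoff fixed separately per campaign, cut at about 7.5% in these data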;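 further: 0% = DMSO wells and 100% = 10 µM SAHA wells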
SR-BI uptake up = activators of SR-BI mediated DiI-HDL uptake, primary screen, ldlA[mSR-BI] CHO cells, DiI fluorescence | activation, % at 12.5 µM | 3 h; 100 = double the neutral-control signal | hit rate 0.096% among 320,000;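 active means mean replicate activation of at least 60% and every replicate at or above 60%; inconclusive means mean or all-replicate condition met, but not both; inactive means mean below 60% and not all replicates reaching 60%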;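 further: 0% = median plate neutral-control signal and 100% = twice that signal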
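System: CHO ldlA[mSR-BI] cells / Medium: HEPES-buffered (25 mM, pH 7.4) F12 plus 0.5% BSA / Probe or stimulus: labelled HDL, 10 µg/mL / Doses: single compound concentration, delivered by pin transfer / Schedule: 3 h, 37 °C / Measured by: DiI fluorescence, bottom read / Measure: cell-associated DiI fluorescence as measure of HDL uptake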
JMJD2C inh = inhibitors of GASC-1 histone demethylase, primary screen, biochemical, fluorescence, DELFIA europium | Lysine-specific demethylase 4C (Homo sapiens), Q9H3R0 | GST-JMJD2C(1-420) H3K9me3 demethylation | inhibition, % at 2.35 µM | hit rate 0.069% among 330,000 | AID 2099, 2009;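 active means more than half of a compound's replicate wells show inhibition beyond 50%, single wells judged on their own value; inconclusive means some, but no more than half, of replicates pass 50% inhibition; inactive means no replicate passes 50% inhibition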;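 further: signal counts dimethyl H3K9 product captured on neutravidin plate; 0% = median of DMSO wells and 100% = 0.3 times that DMSO median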
Target sequence (Q9H3R0 1-420 limits assumed): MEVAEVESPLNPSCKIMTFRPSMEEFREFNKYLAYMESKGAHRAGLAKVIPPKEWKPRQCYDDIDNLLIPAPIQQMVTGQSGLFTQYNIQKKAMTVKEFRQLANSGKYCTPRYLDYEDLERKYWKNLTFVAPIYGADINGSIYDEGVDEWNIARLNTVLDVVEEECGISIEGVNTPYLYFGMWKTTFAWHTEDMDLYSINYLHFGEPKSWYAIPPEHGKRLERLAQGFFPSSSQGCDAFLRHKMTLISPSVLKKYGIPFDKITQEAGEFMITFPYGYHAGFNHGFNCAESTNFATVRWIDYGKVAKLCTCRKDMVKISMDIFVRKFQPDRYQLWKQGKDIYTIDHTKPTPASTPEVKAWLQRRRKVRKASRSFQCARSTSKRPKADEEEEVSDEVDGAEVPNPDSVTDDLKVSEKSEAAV
AHR activator = AHR activators, primary screen, cell-based, luminescence, luciferase reporter, human. activation, % at 5 µM. AHR-responsive luciferase reporter cells. hit rate 2.5% among 320,000. AID 2796, 2010. Aryl hydrocarbon receptor (Homo sapiens), P35869; in the data active means activation above about 47%;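 further: 0% = vehicle wells and 100% = reference agonist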
SR-BI HDL uptake = inhibitors of SR-BI mediated HDL lipid uptake, primary screen, ldlA[mSR-BI] cells, fluorescence, single point. AID 488896, 2010. ldlA[mSR-BI] CHO cells, DiI-HDL uptake fluorescence, 3 h. hit rate 0.96% among 320,000. inhibition, % at 12.5 µM;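 active means mean replicate inhibition of at least 70% and a set share of replicates each scoring 70 or more; inconclusive means meets just one of the two criteria; inactive means fails both criteria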;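 further: 0% = median of neutral control wells and 100% = median of positive control wells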
The depositor's hits bear a star; ? = inconclusive; / = no result shown.

SMILES	GAA850 FXN act	SR-BI uptake up	JMJD2C inh	AHR activator	SR-BI HDL uptake
COC(=O)c1ccc2nc(Nc3nc4ccc(F)cc4s3)sc2c1	-7	-24	0	-2	24
O=C(c1cccc([N+](=O)[O-])c1)N1CCOCC1	1	-10	2	5	10
CC(=O)Nc1ccc(/C(C)=N\NC(=O)c2ccc(-c3ccccc3)cc2)cc1	/	/	-32	14	/
Cn1c(C(=O)NCC2CCCO2)cc2c(=O)n(C)c3ccccc3c21 (configuration not stated)	-1	-16	-10	49*	16
COc1ccc(-c2csc(NC(=O)CSc3n[nH]c(N)n3)n2)cc1	3	-17	-13	49*	17
C=CCN=C1CCCc2c1[nH]c1ccc(C)cc21	4	-3	4	1	3
O=C(O)CCC1c2cc3c4cc2OC2Oc5cc6c(cc51)C(CCC(=O)O)c1cc5c7cc1OC(O6)c1cc6cc(c1)Oc1cc(cc(C(=O)O)c1)Oc1cc8cc(c1)C(Oc1cc(c(cc1C5CCC(=O)O)C3CCC(=O)O)OC(O4)c1cc(cc(c1)Oc1cc(cc(C(=O)O)c1)O8)Oc1cc(cc(C(=O)O)c1)Oc1cc(cc2c1)Oc1cc(cc(C(=O)O)c1)O6)O7 (configuration not stated)	/	/	101*	4	/
Cc1ccc2c(c1)c(-c1ccccc1)nc1nncn12	2	14	8	53*	-14
O=C(NCCc1ccccc1)Nc1ccc2c(c1)OCO2	2	14	5	71*	-14
CC(=O)OCC(=O)Nc1ccccc1OC(F)F	2	-4	9	3	4
Cc1ccc([N+](=O)[O-])cc1NC(=S)NC(=O)C(C)(C)C	-3	-18	4	1	18
C=CCNC(=S)N/N=C/c1ccc(-c2cc(Cl)ccc2Cl)o1	2	-16	4	18	16
Cc1ccccc1-c1noc(-c2ccc(O)cc2)n1	5	20	1	59*	-20
O=C(Nc1ccccc1-c1ccccc1)c1ccccc1	2	18	-16	-1	-18
CC1(C)c2cc(O)ccc2OC1N1CCOCC1 (configuration not stated)	0	7	5	0	-7
O=c1oc(Nc2cccc(Cl)c2)nc2ccccc12	4	-4	14	7	4
Cn1c(/C(C#N)=C(\O)c2ccc(Br)s2)nc2ccccc21	4	3	5	52*	-3
COc1ccccc1CNC(=O)C(=O)c1cn(CC(=O)N2CCCC2)c2ccccc12	1	/	-2	8	78*
O=C(COc1ccc(Cl)cc1)N1CCN(C(=O)c2cccs2)CC1	2	-7	-4	2	7
Cc1ccc(C(=O)CC2(O)C(=O)N(CCc3ccccc3)c3ccc(Br)cc32)o1 (configuration not stated)	-3	/	0	22	/
O=C(O)c1ccc(-n2nc(C(F)(F)F)c3c2CCCC3)cc1	1	14	3	3	-14
O=C(NCCNc1ccc([N+](=O)[O-])cc1C(F)(F)F)c1ccccc1	-1	-28	52*	6	28
Cc1ccc(Cn2c(C(C)Nc3nc(-c4ccc(F)cc4)cs3)nc3cc(Cl)c(Cl)cc32)cc1 (configuration not stated)	3	-12	-5	59*	12
CCN(CC)c1ccc(/C=N/NC(=S)NCc2ccccc2)cc1	1	-22	1	9	22
CNC(=S)N/N=C(\C)c1ccc2c(c1)OCCO2	2	0	9	48*	0
COc1cccc(CN(C)C(=O)C2CCCN(C(=O)c3ccc(Cl)cc3)C2)c1 (configuration not stated)	0	/	/	/	/
C=CCn1c(N)cc(=O)nc1SCC(=O)Nc1ccc(C)cc1	-2	14	8	6	-14
CC1=C(SCc2ccccc2)C(=O)c2ccccc2C1=O	0	/	/	/	/
C/C(=N\NC(N)=S)c1ccc(Cl)s1	0	-79	-24	-4	79*
